# Arbovirus inh = antivirals against arbovirus infection | AID 1251 | inhibition, % at 10 µM | arbovirus infection cell-based antiviral screen | actives 0.37% (n = 200,000); in the data active means inhibition above about 30%
# ABCG2 block = blocks JC-1 efflux by human ABCG2 transporter | Q9UNQ0 | IgMXP3 cells, flow cytometry | inhibition, % at 6.6 µM | actives 0.1% (n = 190,000);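 active means inhibition above 80%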;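 further: 0% = DMSO and 100% = nicardipine control wells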
#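 Assay system – ABCG2 IgMXP3 and barcoded ABCB1 CCRF-Adr cell mix · Input – 3 million cells/mL in well · Reagent – JC-1 fluorescent substrate · Compound – single test compound dose, 6.6 µM final · Timing – 10 min exposure at 25 °C with rotation, no wash · Detection – flow cytometry of retained JC-1 fluorescence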
# ABCB1 block = blocks JC-1 efflux by human ABCB1 transporter | actives 0.067% (n = 190,000) | CCRF-Adr cells, flow cytometry | inhibition, % at 6.6 µM | P08183; in the data active means inhibition above about 40%;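 further: 0% = vehicle and 100% = reference inhibitor; higher value means more JC-1 retained so stronger ABCB1 efflux block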
# Rad51 HR inh = Rad51 (human) homologous recombination inhibition. actives 0.085% (n = 200,000). hRad51 DNA strand exchange, fluorescence dequenching. AID 1385. Q06609. inhibition, % at 10 µM;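 active means inhibition above 40% at the single screening dose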;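 further: 0% = DMSO control wells and 100% = blanks with heterologous ssDNA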
#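 Test system: preformed human Rad51 ssDNA filaments; also added: Donor/quencher-labelled 47-bp dsDNA substrate; doses: 10 µM final, single point; times: 37 °C 15-min filament assembly, 30-min compound preincubation, 15-min exchange; detection: FRET fluorescence dequenching, excitation 485 nm, emission 520 nm; read-out basis: Fluorescence-based percent inhibition, control- and blank-normalised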
# Mdm2 ligase inh = inhibitors of human Mdm2 E3 ubiquitin ligase | Q00987 | cell-based MDM2 ubiquitination luciferase reporter, 2 h; 0 = plate control, 100 = twice control, blank-subtracted | signal enhancement, % at 5 µM | actives 0.11% (n = 210,000);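 active means signal enhancement of 30% or more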;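 further: luminescence tracks abundance of the self-degrading MDM2-luciferase fusion protein; higher signal means inhibition of MDM2 E3 ligase activity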
# Target sequence (Q00987 whole entry, looked up, the tested form may be a part): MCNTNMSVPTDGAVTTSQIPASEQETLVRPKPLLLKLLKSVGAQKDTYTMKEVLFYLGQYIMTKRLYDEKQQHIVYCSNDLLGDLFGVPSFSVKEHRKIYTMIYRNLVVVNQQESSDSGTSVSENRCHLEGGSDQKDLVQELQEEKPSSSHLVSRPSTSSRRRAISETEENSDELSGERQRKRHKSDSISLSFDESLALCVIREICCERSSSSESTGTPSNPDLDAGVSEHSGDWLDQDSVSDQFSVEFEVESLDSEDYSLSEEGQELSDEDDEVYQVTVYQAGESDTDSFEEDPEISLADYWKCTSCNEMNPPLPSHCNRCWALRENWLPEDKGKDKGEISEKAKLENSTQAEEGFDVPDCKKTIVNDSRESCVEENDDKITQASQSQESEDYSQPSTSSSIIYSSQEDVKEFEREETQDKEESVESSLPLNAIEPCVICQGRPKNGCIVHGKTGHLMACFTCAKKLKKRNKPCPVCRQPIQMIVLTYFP
#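 system = mammalian cells stably expressing self-ubiquitinating, self-degrading MDM2 E3–luciferase fusion | quantity = 2000 cells per well seeded | incubation = 4 h cell settling then 2 h compound exposure, 37 °C | signal = SteadyLite luminescence, 15 min reagent step | benchmarks = plate control and blank wells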
# * marks the source's active call; other numbers are inactive results; · = not tested or not shown. In the library only some 0.62% were active in any assay of this set; here they are far more common.
SMILES,Arbovirus inh,ABCG2 block,ABCB1 block,Rad51 HR inh,Mdm2 ligase inh
COc1ccc(OC)c(CNn2c(-c3ccccc3F)nc3ccccc3c2=O)c1,8,16,4,8,43*
Fc1ccc2nc(Nc3nc4c(F)cccc4s3)sc2c1,34*,4,0,-5,-14
Nc1cc(S(=O)(=O)N2CCCCC2)ccc1Oc1ccc(Cl)cc1,-1,4,0,10,-26
CCn1c(=O)n(CC(=O)Nc2cc(OC)c(OC)c(OC)c2)c(=O)c2ccccc21,3,1,0,-1,37*
CCCc1cc(C(=O)Nc2cc(Br)ccc2O)no1,35*,1,0,4,-11
Cc1ccc(/C=[N+](/C)[O-])cc1,1,1,0,14,0
O=C1CC(c2ccsc2)c2ccc3ccccc3c2N1 (configuration not stated),0,4,1,-5,-46
Cc1cc(C)c2c(n1)sc1c(=O)[nH]c(SCc3ccccc3)nc12,-2,2,0,0,-11
O=C(Nc1ccccc1C(=O)NCc1ccccc1)c1ccccc1Br,5,28,3,1,-3
CSc1ncccc1C(=O)Nc1nnc(C2CC2)s1,1,2,0,-30,-3
OCC1(CCOc2ccccc2)CCN(Cc2nc3ccc(F)cc3[nH]2)CC1,55*,0,0,11,-2
N#CC1=C(N)Nc2nc3ccccc3n2C1c1ccc(Cl)cc1 (configuration not stated),0,10,0,-5,-12
O=C(O)CC1(CC(=O)Nc2ccc(Cl)cc2C(=O)c2ccccc2)CCCC1,·,·,·,9,-10
O=C(c1ccco1)c1coc2c1cc(O)c1ccccc12,-14,0,0,5,2
COc1cc(/C=C(/C#N)C(=O)Nc2ccc(Cl)cc2)ccc1Oc1nc(Cl)ncc1F,·,·,·,10,·
CCOc1ccc(-n2c(=O)[nH]c3sc4c(c3c2=O)CCCC4)cc1,40*,2,0,-6,-9
O=C1CSC(=Nc2ccccc2)N1Cc1ccccc1,3,1,1,23,-5
CC1=NN(c2ccc(C)cc2)C(=O)/C1=C\C=C\c1ccccc1,-32,-7,-1,7,52*
COc1ccc(CN(C(=O)c2cc3ccccc3oc2=O)C2CCCCC2)cc1OC,103*,8,2,-17,·
Cc1ccc(-c2cc(C(=O)Nc3cc(C)ccc3C)[nH]n2)c(O)c1,2,0,0,2,·
COCCN(C(=O)CSc1nc2ccccc2c(=O)n1CC(C)C)c1c(N)n(Cc2ccccc2)c(=O)[nH]c1=O,2,3,0,7,-2
O=C(NCc1ccc2c(c1)OCO2)C1CCN(c2nccc(C(F)(F)F)n2)CC1,·,·,·,12,5
COC(=O)c1c(/N=C/N(C)C)sc2c1CCN(c1ncc(C(F)(F)F)cc1Cl)C2,9,20,1,-10,-7
CC(C)=C1SC(N2CCN(c3cccc(C(F)(F)F)c3)CC2)=NC1=O,-10,6,1,-1,30*
C(=N\NC1=Nc2cccc3cccc1c23)/c1ccccn1,-11,-1,-1,-19,-18
SMILES,Arbovirus inh,ABCG2 block,ABCB1 block,Rad51 HR inh,Mdm2 ligase inh
O=C(Nc1ccc(NC(=O)c2cccs2)cc1Cl)c1ccco1,-10,-6,-1,13,-2
O=[N+]([O-])c1ccc(/C=N/N=C/c2ccc([N+](=O)[O-])o2)o1,-34,4,1,-5,77*
Cc1csc(NC(=O)c2c(O)c3c(n(CC(C)C)c2=O)CCCC3)n1,55*,3,1,0,-4
CCOC(=O)Cc1nnc(NC(=O)c2ccccc2OCC)s1,78*,2,0,4,-2
COC(=O)c1ccccc1NC(=O)c1ccc(COc2cc(C)cc(C)c2)o1,22,9,1,-8,-3
CC(C)Cn1c2c(c(O)c(C(=O)Nc3nccs3)c1=O)CCCC2,37*,5,1,·,-4
CC1=NN(c2ccc(Cl)c(C(=O)O)c2)C(=O)/C1=C\c1ccc(-c2ccc(C(=O)O)cc2)o1,2,1,0,5,-10

# Compound activity deposited in PubChem BioAssay by several laboratories.
